Laboratory results as given in ChEMBL document CHEMBL4138227, “Identification of an oxime-containing C-glucosylarene as a potential inhibitor of sodium-dependent glucose co-transporter 2” (Eur J Med Chem, 2018).

What was measured:
[1] = biological target: T1, Sodium/glucose cotransporter 2 (Homo sapiens, UniProt P31639); experiment: Inhibition of human SGLT2 expressed in CHO cells assessed as reduction in [14C]AMG uptake after 1 hr by microbeta counting method; assay type: cell-based
T1 sequence (P31639 whole entry): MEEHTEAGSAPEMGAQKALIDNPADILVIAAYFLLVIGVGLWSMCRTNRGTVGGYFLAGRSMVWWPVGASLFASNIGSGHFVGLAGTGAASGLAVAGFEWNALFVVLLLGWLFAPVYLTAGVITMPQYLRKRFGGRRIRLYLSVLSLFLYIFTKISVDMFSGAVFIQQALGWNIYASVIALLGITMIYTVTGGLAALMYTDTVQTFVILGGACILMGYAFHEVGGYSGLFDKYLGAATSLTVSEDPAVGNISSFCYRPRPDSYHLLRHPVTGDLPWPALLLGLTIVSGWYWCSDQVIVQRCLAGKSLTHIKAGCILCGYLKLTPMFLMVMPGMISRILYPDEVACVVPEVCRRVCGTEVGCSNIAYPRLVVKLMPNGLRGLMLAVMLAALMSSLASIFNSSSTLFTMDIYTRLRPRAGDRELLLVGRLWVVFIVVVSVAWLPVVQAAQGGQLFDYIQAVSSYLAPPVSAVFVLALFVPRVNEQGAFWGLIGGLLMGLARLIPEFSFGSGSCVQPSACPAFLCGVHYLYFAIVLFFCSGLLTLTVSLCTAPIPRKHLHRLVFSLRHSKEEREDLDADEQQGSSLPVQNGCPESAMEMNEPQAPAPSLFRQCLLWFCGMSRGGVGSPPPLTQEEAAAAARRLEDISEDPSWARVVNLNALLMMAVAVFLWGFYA
How it was run: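 CHO cells stably expressing human SGLT2 (or SGLT1); inhibition of sodium-dependent uptake of [14C]α-methyl-D-glucopyranoside measured; EC50 from at least two independent experiments, each in triplicate.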

[2] = Cmax in Sprague-Dawley rat at 1.1 mg/kg, po; assay type: ADME, organism-based; parameters: dose 1.1 mg/kg, route oral; details: in vivo
[3] = Elimination half life in Sprague-Dawley rat at 1.1 mg/kg, po; assay type: ADME, organism-based; details: in vivo, read-out: beta t1/2 (converted)
[4] = Tmax in Sprague-Dawley rat at 1.1 mg/kg, po; assay type: ADME, organism-based; details: in vivo
[5] = AUC (0 to infinity) in Sprague-Dawley rat at 1.1 mg/kg, po; assay type: ADME, organism-based; parameters: dose 1.1 mg/kg, time infinity, route oral; details: in vivo
How it was run: (§1)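 Rats got a single intravenous or oral dose, with 3 animals per route. Pharmacokinetic parameters were derived, including T1/2, clearance, Vss, Cmax, Tmax, AUC(0-inf) and oral bioavailability (F).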

[6] = Oral bioavailability in Sprague-Dawley rat at 1.1 mg/kg; assay type: ADME, organism-based; details: in vivo
[7] = Elimination half life in Sprague-Dawley rat at 1.1 mg/kg, iv; assay type: ADME, organism-based; details: in vivo, read-out: beta t1/2 (converted)
[8] = Clearance in Sprague-Dawley rat at 1.1 mg/kg, iv; assay type: ADME, organism-based; details: in vivo
[9] = Volume of distribution at steady state in Sprague-Dawley rat at 1.1 mg/kg, iv; assay type: ADME, organism-based; details: in vivo, read-out: Vdss
[10] = AUC (0 to infinity) in Sprague-Dawley rat at 1.1 mg/kg, iv; assay type: ADME, organism-based; parameters: dose 1.1 mg/kg, route intravenous, time infinity; details: in vivo; how it was run: as §1
[11] = Elimination half life in Sprague-Dawley rat at 1 mg/kg, iv; assay type: ADME, organism-based; details: in vivo, read-out: beta t1/2 (converted)
[12] = Clearance in Sprague-Dawley rat at 1 mg/kg, iv; assay type: ADME, organism-based; details: in vivo
[13] = Volume of distribution at steady state in Sprague-Dawley rat at 1 mg/kg, iv; assay type: ADME, organism-based; details: in vivo, read-out: Vdss
[14] = AUC (0 to infinity) in Sprague-Dawley rat at 1 mg/kg, iv; assay type: ADME, organism-based; parameters: dose 1 mg/kg, time infinity, route intravenous; details: in vivo; how it was run: as §1
[15] = Elimination half life in Sprague-Dawley rat at 1 mg/kg, po; assay type: ADME, organism-based; details: in vivo, read-out: beta t1/2 (converted)
[16] = Cmax in Sprague-Dawley rat at 1 mg/kg, po; assay type: ADME, organism-based; parameters: dose 1 mg/kg, route oral; details: in vivo
[17] = Tmax in Sprague-Dawley rat at 1 mg/kg, po; assay type: ADME, organism-based; details: in vivo
[18] = AUC (0 to infinity) in Sprague-Dawley rat at 1 mg/kg, po; assay type: ADME, organism-based; parameters: dose 1 mg/kg, time infinity, route oral; details: in vivo; how it was run: as §1
[19] = Oral bioavailability in Sprague-Dawley rat at 1 mg/kg; assay type: ADME, organism-based; details: in vivo
Rattus norvegicus [20] = experiment: In vivo inhibition of SGLT2 in Sprague-Dawley rat assessed as urinary glucose excretion per 200 gram of body weight at 0.1 mg/kg, po administered as single dose measured after 24 hrs; assay type: functional
How it was run: (§2)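 Normal SD rats given a single oral dose (0.1, 1, 10 or 50 mg/kg) or vehicle; urine collected over 24 h and glucose excretion expressed as mg per 200 g body weight; mean ± SEM, n = 4/group (vehicle n = 8).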

Rattus norvegicus [21] = experiment: In vivo inhibition of SGLT2 in Sprague-Dawley rat assessed as urinary glucose excretion per 200 gram of body weight at 1 mg/kg, po administered as single dose measured after 24 hrs; assay type: functional; how it was run: as §2
Rattus norvegicus [22] = experiment: In vivo inhibition of SGLT2 in Sprague-Dawley rat assessed as urinary glucose excretion per 200 gram of body weight at 10 mg/kg, po administered as single dose measured after 24 hrs; assay type: functional; how it was run: as §2
Rattus norvegicus [23] = experiment: In vivo inhibition of SGLT2 in Sprague-Dawley rat assessed as urinary glucose excretion per 200 gram of body weight at 50 mg/kg, po administered as single dose measured after 24 hrs; assay type: functional; how it was run: as §2
Rattus norvegicus [24] = experiment: In vivo inhibition of SGLT2 in Sprague-Dawley rat assessed as increase in urinary glucose excretion per 200 gram of body weight at 0.1 to 50 mg/kg, po administered as single dose measured after 24 hrs relative to control; assay type: functional
How it was run: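 Normal Sprague-Dawley rats were given a single oral dose of 0.1, 1, 10 or 50 mg/kg. Urine was collected over 24 h and glucose excretion expressed as mg glucose per 200 g body weight, relative to vehicle controls. Groups were n = 4, with vehicle n = 8. Data are mean ± SEM; p < 0.05 vs vehicle.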

Rattus norvegicus [25] = experiment: Antihyperglycemic activity in streptozotocin-induced diabetic Sprague-Dawley rat model assessed as reduction in blood glucose level at 0.1 to 10 mg/kg, po administered as single dose measured after 5 hrs relative to control; assay type: functional; parameters: scale not given: the % may be the effect or the level left
How it was run: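 STZ-diabetic SD rats (blood glucose >450 mg/dL), single oral dose 0.1 or 10 mg/kg or vehicle; tail-vein blood sampled at 0 (predose), 0.5, 1, 2, 3, 4 and 5 h for glucose; reduction expressed versus vehicle control; mean ± SEM, n = 6/group.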

hERG (KCNH2) = hERG (KCNH2) (Homo sapiens, UniProt Q12809); experiment: Inhibition of human ERG at 10 uM by radioligand assay relative to control
How it was run: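 hERG radioligand binding assay run externally by a contract laboratory; test compound at 10 µM, percent inhibition reported.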

Sequence of hERG (KCNH2) (Q12809 whole entry): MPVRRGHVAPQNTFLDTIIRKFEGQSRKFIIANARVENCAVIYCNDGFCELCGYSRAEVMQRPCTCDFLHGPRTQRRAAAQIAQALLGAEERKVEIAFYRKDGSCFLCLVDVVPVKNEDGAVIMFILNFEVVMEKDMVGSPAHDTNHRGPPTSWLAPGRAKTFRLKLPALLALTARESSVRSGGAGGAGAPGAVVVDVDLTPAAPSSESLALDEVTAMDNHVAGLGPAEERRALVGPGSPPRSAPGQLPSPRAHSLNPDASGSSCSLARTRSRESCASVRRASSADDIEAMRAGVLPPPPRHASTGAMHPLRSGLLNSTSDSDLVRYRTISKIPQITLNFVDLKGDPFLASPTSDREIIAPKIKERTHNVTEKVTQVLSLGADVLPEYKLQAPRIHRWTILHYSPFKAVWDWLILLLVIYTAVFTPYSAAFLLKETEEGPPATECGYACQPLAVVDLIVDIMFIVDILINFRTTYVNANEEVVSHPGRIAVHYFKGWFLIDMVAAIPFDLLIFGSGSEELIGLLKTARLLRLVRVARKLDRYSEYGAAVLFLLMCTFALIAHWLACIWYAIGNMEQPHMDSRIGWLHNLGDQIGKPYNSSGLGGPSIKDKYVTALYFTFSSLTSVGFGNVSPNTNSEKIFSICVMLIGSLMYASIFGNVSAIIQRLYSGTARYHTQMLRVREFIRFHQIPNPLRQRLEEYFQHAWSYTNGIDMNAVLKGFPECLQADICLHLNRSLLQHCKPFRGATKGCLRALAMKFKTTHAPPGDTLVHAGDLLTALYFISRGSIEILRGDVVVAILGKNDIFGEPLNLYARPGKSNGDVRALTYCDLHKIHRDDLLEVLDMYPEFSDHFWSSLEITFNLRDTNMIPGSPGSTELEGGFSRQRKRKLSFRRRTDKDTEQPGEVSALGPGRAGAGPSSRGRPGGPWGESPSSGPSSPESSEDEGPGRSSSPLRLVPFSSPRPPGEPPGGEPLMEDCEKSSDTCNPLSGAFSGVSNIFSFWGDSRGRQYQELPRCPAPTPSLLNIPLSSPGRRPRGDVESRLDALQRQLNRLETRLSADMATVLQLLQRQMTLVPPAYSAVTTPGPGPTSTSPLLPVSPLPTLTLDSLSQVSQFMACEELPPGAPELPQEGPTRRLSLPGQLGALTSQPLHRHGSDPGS

Structure (SMILES): CCOc1ccc(Cc2cc([C@@H]3O[C@H](CNO)[C@@H](O)[C@H](O)[C@H]3O)ccc2Cl)cc1
- EC50 [1]: 95 nM

Structure (SMILES): CCOc1ccc(Cc2cc([C@@H]3O[C@H](/C=N/Nc4ccc([N+](=O)[O-])cc4)[C@@H](O)[C@H](O)[C@H]3O)ccc2Cl)cc1
- EC50 [1]: 370 nM

Structure (SMILES): CCO/N=C/[C@H]1O[C@@H](c2ccc(Cl)c(Cc3ccc(OCC)cc3)c2)[C@H](O)[C@@H](O)[C@@H]1O
- EC50 [1]: 335 nM

Structure (SMILES): CCC#CCO/N=C/[C@H]1O[C@@H](c2ccc(Cl)c(Cc3ccc(OCC)cc3)c2)[C@H](O)[C@@H](O)[C@@H]1O
- EC50 [1]: 396 nM

Structure (SMILES): CCOc1ccc(Cc2cc([C@@H]3O[C@H](/C=N/NC(C)=O)[C@@H](O)[C@H](O)[C@H]3O)ccc2Cl)cc1
- EC50 [1]: 395 nM

Structure (SMILES): CCOc1ccc(Cc2cc([C@@H]3O[C@H](/C=N/NCCO)[C@@H](O)[C@H](O)[C@H]3O)ccc2Cl)cc1
- EC50 [1]: 88 nM
- Cmax [2]: 34.5 ng/mL
- half-life [3]: 1.2 h
- Tmax [4]: 0.7 h
- AUC(0-inf) [5]: 73 ng·h/mL
- bioavailability [6]: 7.1%
- half-life [7]: 0.7 h
- clearance [8]: 17.6 mL/min/kg
- Vd [9]: 0.8 L/kg
- AUC(0-inf) [10]: 1030 ng·h/mL

Structure (SMILES): CCOc1ccc(Cc2cc([C@@H]3O[C@H](/C=N/NC(=O)c4ccsc4)[C@@H](O)[C@H](O)[C@H]3O)ccc2Cl)cc1
- EC50 [1]: 208 nM

Structure (SMILES): CCOc1ccc(Cc2cc([C@@H]3O[C@H](CNOC)[C@@H](O)[C@H](O)[C@H]3O)ccc2Cl)cc1
- EC50 [1]: 63 nM
- half-life [11]: 1.9 h
- clearance [12]: 16.5 mL/min/kg
- Vd [13]: 1.8 L/kg
- AUC(0-inf) [14]: 1070 ng·h/mL
- half-life [15]: 3 h
- Cmax [16]: 67.2 ng/mL
- Tmax [17]: 1.3 h
- AUC(0-inf) [18]: 352 ng·h/mL
- bioavailability [19]: 32.8%

Structure (SMILES): CCOc1ccc(Cc2cc([C@@H]3O[C@H](/C=N/OCCC(C)(C)C)[C@@H](O)[C@H](O)[C@H]3O)ccc2Cl)cc1
- EC50 [1]: 8540 nM

Structure (SMILES): CCOc1ccc(Cc2cc([C@@H]3O[C@H](/C=N/NC4=NCCN4)[C@@H](O)[C@H](O)[C@H]3O)ccc2Cl)cc1
- EC50 [1]: 429 nM

Structure (SMILES): CCOc1ccc(Cc2cc([C@@H]3O[C@H](/C=N/OCC4CC4)[C@@H](O)[C@H](O)[C@H]3O)ccc2Cl)cc1
- EC50 [1]: 1950 nM

Structure (SMILES): CCOc1ccc(Cc2cc([C@@H]3O[C@H](/C=N/NC(=O)c4ccncc4)[C@@H](O)[C@H](O)[C@H]3O)ccc2Cl)cc1
- EC50 [1]: 173 nM

Structure (SMILES): CCOc1ccc(Cc2cc([C@@H]3O[C@H](/C=N/O)[C@@H](O)[C@H](O)[C@H]3O)ccc2Cl)cc1
- EC50 [1]: 46 nM
- half-life [11]: 4.7 h
- clearance [12]: 5 mL/min/kg
- Vd [13]: 1.8 L/kg
- Cmax [2]: 239 ng/mL
- AUC(0-inf) [14]: 3270 ng·h/mL
- half-life [3]: 9 h
- Tmax [4]: 1 h
- AUC(0-inf) [5]: 2270 ng·h/mL
- bioavailability [6]: 64%
- Activity (Rattus norvegicus [20]): 275 mg
- Activity (Rattus norvegicus [21]): 2215 mg
- Activity (Rattus norvegicus [22]): 1935 mg
- Activity (Rattus norvegicus [23]): 2732 mg
- fold change (FC) (Rattus norvegicus [24]): 476 - 4730
- Activity (Rattus norvegicus [25]): 44%
- inhibition at 10 µM (hERG (KCNH2)): 2%

Structure (SMILES): CCOc1ccc(Cc2cc([C@@H]3O[C@H](CNNC(=O)c4ccco4)[C@@H](O)[C@H](O)[C@H]3O)ccc2Cl)cc1
- EC50 [1]: 151 nM
